# TLR9-MyD88 inh – TLR9-MyD88 interaction inhibition | Q9NR96+Q99836 | CHO BLA complementation TLR9-MyD88, CCF4 FRET ratio | inhibition, % at 4.98 µM | actives 0.21% (n = 340,000) | AID 504734;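 active = inhibition above the mean over all tested compounds plus 3 SD, cut at about 21% in these data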;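 also: 0% = DMSO only wells and 100% = clavulanate BLA inhibitor control wells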
# MC4R antag cAMP – blocks human MC4R cAMP signaling. P32245. MC4R-expressing cells, MTII-stimulated cAMP, LANCE TR-FRET. inhibition, % at 6.5 µM. actives 0.48% (n = 360,000). AID 540295;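 active = inhibition above its plate's cutoff, the mean of tested wells on that plate plus 3 SD, cut at about 29% in these data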;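 also: 0% = Melanotan II alone and 100% = Melanotan II plus saturating MCL0020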
#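 Assay system: human MC4R-expressing U2OS cells; reagent: Melanotan II stimulation of cells; dosing: 6.5 µM single dose; timing: compound 30 min, challenge 1 h, detection 1 h; signal: TR-FRET cAMP assay; replicates: one well per compound, no replicates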
# TLR4-MyD88 BLA – inhibitors of human TLR4-MyD88 binding. actives 0.18% (n = 200,000). inhibition, % at 8.4 µM. AID 861. HeLa CL3-4 TLR4/MyD88 BLA complementation, FRET ratio. O00206+Q99836; in the data active = inhibition above about 25%;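 also: 0% = vehicle and 100% = reference inhibitor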
# MC4R ag barr – human MC4R agonism via beta-arrestin; U2OS MC4R beta-arrestin complementation, luminescence; percent of melanotan II response, DMSO zero; activation, % at 8.9 µM; actives 0.98% (n = 360,000); AID 540308;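 active = activation above a per-plate cutoff, the mean activation of sample wells on that plate plus 3 SD, cut at about 8% in these data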
# NOD2-RIPK2 inh – inhibitors of human NOD2-RIPK2 interaction. inhibition, % at 4.98 µM. CHO BLA complementation NOD2-RIPK2, CCF4 ratio. actives 0.38% (n = 360,000). AID 624267; in the data active = inhibition above about 21%;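 also: 0% = vehicle only and 100% = reference blocker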
# Target sequence (O43353 whole entry, looked up): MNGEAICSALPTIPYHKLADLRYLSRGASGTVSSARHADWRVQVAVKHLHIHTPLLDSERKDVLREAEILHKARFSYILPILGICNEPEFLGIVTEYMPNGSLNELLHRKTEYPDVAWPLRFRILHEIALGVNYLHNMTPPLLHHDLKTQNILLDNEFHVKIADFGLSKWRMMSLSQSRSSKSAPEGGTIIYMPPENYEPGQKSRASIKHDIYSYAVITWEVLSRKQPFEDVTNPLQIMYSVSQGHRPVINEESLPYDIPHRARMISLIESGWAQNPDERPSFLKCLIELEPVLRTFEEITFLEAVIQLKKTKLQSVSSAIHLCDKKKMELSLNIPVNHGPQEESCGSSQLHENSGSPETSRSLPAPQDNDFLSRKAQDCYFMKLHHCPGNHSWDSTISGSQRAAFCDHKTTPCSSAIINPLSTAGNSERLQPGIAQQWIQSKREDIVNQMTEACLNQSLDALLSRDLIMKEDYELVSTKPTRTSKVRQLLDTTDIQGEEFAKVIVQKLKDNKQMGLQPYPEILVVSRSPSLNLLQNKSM
# U2OS cAMP counter – counter-screen for MC4R antagonists: nonselective cAMP signaling inhibitors. parental U2OS, forskolin cAMP, LANCE TR-FRET. actives 26% (n = 1,600). inhibition, % at 6.5 µM. shares compounds with MC4R antag cAMP;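 active = mean inhibition over triplicates above the low-control well mean plus 3 SD, set per campaign, cut at about 13% in these data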;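 also: signal is single emission at 671 nm which falls as cellular cAMP rises; 0% = forskolin-stimulated wells and 100% = buffer without forskolin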
# MC4R cAMP antag – human MC4R cAMP antagonism confirmation | shares compounds with MC4R antag cAMP | MC4R-expressing cells, MTII-stimulated cAMP, TR-FRET | inhibition, % at 6.5 µM | actives 27% (n = 1,600); in the data active = inhibition above about 29%;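 also: 0% = agonist stimulated wells alone and 100% = agonist stimulated wells plus saturating reference antagonist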
# An asterisk follows results filed as active; / = not tested or not shown. A selection: hits, their analogues and other compounds. The true share with any hit is near 1.8%.
SMILES,TLR9-MyD88 inh,MC4R antag cAMP,TLR4-MyD88 BLA,MC4R ag barr,NOD2-RIPK2 inh,U2OS cAMP counter,MC4R cAMP antag
O=C(Nc1ccc(-n2ccc(C(F)(F)F)n2)cc1)Nc1cccc(Cl)c1,0,0,/,6,-6,/,/
COC(=O)C1=C(C)N(Cc2ccccc2)C(=NCc2ccc(OC)cc2)N[C@H]1c1cccc(F)c1,-10,3,/,4,-3,/,/
O=C(c1ccccc1)c1ccc(NCCCn2ccnc2)c([N+](=O)[O-])c1,-4,9,/,-2,-2,/,/
COc1ccc(OC2C(=O)N(Cc3ccc4c(c3)OCO4)C2c2cccs2)cc1 (centres undefined),0,6,17,-1,0,/,/
O=c1c2ccccc2nc(/C=C/c2cc(Br)ccc2O)n1CCCO,3,10,/,1,-11,/,/
CCCC1=NN2C(=N)/C(=C\c3cc(C)n(-c4cc(C)cc(C)c4)c3C)C(=O)N=C2S1,-20,30*,8,2,-9,-1,-20
Cc1cc(C)c(S(=O)(=O)NCC(=O)NCc2ccccn2)c(C)c1,7,30*,5,-3,-5,0,-2
Cc1ccc(NC(=O)c2sc(Cl)nc2-c2ccccc2)cc1C,5,43*,-10,5,12,16*,46*
C[C@H](O)C#Cc1ccc2c(c1)O[C@@H](CN(C)Cc1ccc(-c3ccccc3)cc1)[C@H](C)CN([C@@H](C)CO)S2(=O)=O,-1,39*,/,-3,4,5,29*
Cc1cc(C)c2c(n1)SCC(=O)N2CC(=O)Nc1ccccc1Cl,-9,7,/,-1,-4,/,/
Cc1cnc(NC(=O)Cc2ccccc2Cl)s1,-7,30*,/,0,1,-1,-6
CS(=O)(=O)c1ccc(-c2csc(C(O)c3cccc(Cl)c3)n2)cc1 (centres undefined),/,-1,/,0,-5,/,/
COc1cccc(Oc2nnnn2-c2ccccc2)c1,-5,2,10,0,-125,/,/
COC(=O)COc1cccc(NC(=O)C(c2ccccc2)c2ccccc2)c1,1,29*,/,2,-11,7,15
COc1cccc(/C=C/C(=O)OCC(=O)c2c(N)n(C)c(=O)n(C)c2=O)c1,-7,0,/,-1,-9,/,/
O=C(CNC(=O)c1ccccc1)OCc1nc2ccccc2s1,4,37*,-6,-4,-9,17*,16
CC(C(=O)c1ccccc1)[n+]1cccc(C(N)=O)c1 (centres undefined),-3,33*,/,0,-3,-5,-20
CC(c1ccco1)N(C(=O)c1ccccc1NS(=O)(=O)c1cccc([N+](=O)[O-])c1)c1ccccn1 (centres undefined),3,30*,-2,-1,-8,-1,-1
Cc1cc(C)n(-c2nnc(NC34CC5CC(CC(C5)C3)C4)nn2)n1,5,29*,-19,0,0,-2,0
Cc1c(N=C2SCC(=O)N2/N=C\c2ccc(Br)cc2)c(=O)n(-c2ccccc2)n1C,0,31*,-4,0,3,-4,-22
Cc1c(NS(=O)(=O)c2cc(C(=O)NCCN(C)C)ccc2Cl)c(=O)n(-c2ccccc2)n1C,-1,0,/,-2,-5,/,/
COc1cc(C(=S)N2CCOCC2)ccc1OS(=O)(=O)c1ccccc1[N+](=O)[O-],-6,33*,-8,-1,2,-1,-5
COC(=O)COc1ccc(NS(=O)(=O)c2cccc([N+](=O)[O-])c2)cc1,0,31*,4,-2,-6,22*,43*
CC(=O)Nc1ccc(-c2nnc(SCC(=O)Nc3ccc4c(c3)oc3ccccc34)n2C)cc1,6,0,1,1,-8,/,/
O=C(NC1CCC(=O)N(CCOc2ccccc2)CC1)OCc1ccccc1 (centres undefined),11,8,/,0,6,/,/
SMILES,TLR9-MyD88 inh,MC4R antag cAMP,TLR4-MyD88 BLA,MC4R ag barr,NOD2-RIPK2 inh,U2OS cAMP counter,MC4R cAMP antag
c1ccc2c3c(c(CN4CCCC4)cc2c1)COC3,-1,30*,-14,0,-14,1,-18
O=C(c1cc([N+](=O)[O-])ccc1N1CCOCC1)N1CCN(S(=O)(=O)c2cc(Cl)ccc2Cl)CC1,-8,0,/,-3,5,/,/
Cc1cc(C)nc(NS(=O)(=O)c2ccc(NC(=O)CN3C(=O)C4CC=CCC4C3=O)cc2)n1 (centres undefined),-13,2,-10,0,2,/,/
NC(=O)NCC(c1ccccc1)C1CCCCC1 (centres undefined),-1,7,/,-2,0,/,/
Cc1ccccc1C(=O)NNC(=O)CCc1ccccc1,-1,32*,3,2,-11,-2,-3
CCCCn1c(SCC(=O)NC2CCS(=O)(=O)C2)nc2cc(S(N)(=O)=O)ccc21 (centres undefined),-3,14,11,-2,-6,/,/
COc1cccc(N2C(=O)c3ccncc3C2=O)c1,1,10,-1,-1,0,/,/
c1ccc(Cn2c(CNc3nc4ccccc4n3CCN3CCCCC3)nc3ccccc32)cc1,5,29*,10,-3,-3,-5,28
COc1cccc(Nc2nc(-c3cccs3)nc3ccccc23)c1,1,32*,-6,-1,-4,8,17
CC1CCN(C(=O)Cn2cnc3c(cnn3C(C)(C)C)c2=O)CC1,0,36*,-15,3,-1,-3,1
O=C(NCC(c1cccs1)N1CCOCC1)c1ccccc1NS(=O)(=O)c1ccc(Cl)c([N+](=O)[O-])c1 (centres undefined),-6,29*,-9,0,0,4,5
Cc1cc(C)cc(OCC(=O)Nc2ccc(N3CCN(S(C)(=O)=O)CC3)cc2)c1,-1,-1,-13,-3,-8,/,/
CCN1C(=O)c2cccc3c(S(=O)(=O)NCc4ccccc4)ccc1c23,2,-7,/,-3,9,/,/
CCCCc1cc(=O)oc2c(C)c(OCc3nn[nH]n3)ccc12,-3,-3,/,2,-8,/,/
COCCNC(=S)N1CCc2cc(OC)c(OC)cc2C1COc1cc(C)cc(C)c1 (centres undefined),-6,29*,2,1,3,-5,12
COc1ccc(C(C(=O)NC2CCCCC2)N(C(=O)CCCC(=O)Nc2ccccn2)c2ccc3c(c2)OCCO3)cc1 (centres undefined),-6,33*,1,1,5,-1,-14
O=C1OCCC1Sc1nnc(-c2ccc(F)cc2)n1Cc1ccccc1 (centres undefined),13,32*,5,-2,8,26*,32*
CC(C)NC(=O)C1(C)CSCC(=O)N1Cc1cccc(C(F)(F)F)c1 (centres undefined),/,/,/,/,-5,/,/
